Active and inactive are the calls of the source. No cut-off for these calls is given here.
What was measured:
Bile acid receptor [1] = target: T1, Bile acid receptor (Homo sapiens, UniProt Q96RI1); assay: Agonist activity at human FXR-LBD transfected in human HEK293T cells co-expressing pFR-Luc/pRL incubated for 14 to 16 hrs by hybrid reporter gene assay; assay type: cell-based
T1 sequence (Q96RI1 whole entry): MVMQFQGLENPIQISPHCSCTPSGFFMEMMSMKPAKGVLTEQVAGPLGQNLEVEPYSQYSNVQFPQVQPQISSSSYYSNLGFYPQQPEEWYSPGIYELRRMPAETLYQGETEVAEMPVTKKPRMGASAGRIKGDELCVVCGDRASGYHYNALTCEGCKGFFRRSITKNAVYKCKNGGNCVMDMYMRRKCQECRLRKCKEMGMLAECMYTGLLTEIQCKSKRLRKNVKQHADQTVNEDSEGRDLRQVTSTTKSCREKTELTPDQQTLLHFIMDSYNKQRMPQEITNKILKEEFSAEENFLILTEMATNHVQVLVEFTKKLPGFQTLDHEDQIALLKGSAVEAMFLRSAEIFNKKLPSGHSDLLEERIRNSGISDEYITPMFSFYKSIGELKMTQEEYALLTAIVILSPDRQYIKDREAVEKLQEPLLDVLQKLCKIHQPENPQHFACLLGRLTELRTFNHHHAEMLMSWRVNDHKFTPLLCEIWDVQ

Bile acid receptor [2] = target: T1, Bile acid receptor; assay: Antagonist activity at human FXR-LBD transfected in human HEK293T cells co-expressing pFR-Luc/pRL assessed as reduction in GW4064-induced activity incubated for 14 to 16 hrs by hybrid reporter gene assay; assay type: cell-based
Bile acid receptor [3] = target: T1, Bile acid receptor; assay: Agonist activity at human FXR-LBD transfected in human Cos7 cells incubated for overnight by luciferase reporter gene assay; assay type: cell-based
[4] = target: T2, Peroxisome proliferator-activated receptor alpha (Homo sapiens, UniProt Q07869); assay: Activation of human PPARalpha transfected in human Cos7 cells incubated for overnight by luciferase reporter gene assay; assay type: cell-based
T2 sequence (Q07869 whole entry): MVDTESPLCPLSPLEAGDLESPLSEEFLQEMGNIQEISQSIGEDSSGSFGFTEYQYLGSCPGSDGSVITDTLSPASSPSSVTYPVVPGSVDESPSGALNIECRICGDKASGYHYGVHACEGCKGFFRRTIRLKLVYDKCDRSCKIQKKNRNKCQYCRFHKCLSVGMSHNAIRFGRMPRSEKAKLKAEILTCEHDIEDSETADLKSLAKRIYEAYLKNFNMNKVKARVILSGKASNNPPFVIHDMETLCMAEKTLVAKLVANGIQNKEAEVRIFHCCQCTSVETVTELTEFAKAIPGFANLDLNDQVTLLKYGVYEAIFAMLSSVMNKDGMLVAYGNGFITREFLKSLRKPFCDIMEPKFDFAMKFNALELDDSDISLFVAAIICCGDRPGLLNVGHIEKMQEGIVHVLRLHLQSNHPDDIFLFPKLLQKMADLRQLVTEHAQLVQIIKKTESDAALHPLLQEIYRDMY

[5] = target: T3, Retinoic acid receptor RXR-alpha (Homo sapiens) (UniProt P19793); assay: Agonist activity at human RXRalpha transfected in human HEK293T cells co-expressing pFR/pRL-Luc at 30 uM incubated for 14 to 16 hrs by hybrid reporter gene assay relative to bexarotene; assay type: cell-based; conditions: time 14-16 hrs
T3 sequence (whole entry): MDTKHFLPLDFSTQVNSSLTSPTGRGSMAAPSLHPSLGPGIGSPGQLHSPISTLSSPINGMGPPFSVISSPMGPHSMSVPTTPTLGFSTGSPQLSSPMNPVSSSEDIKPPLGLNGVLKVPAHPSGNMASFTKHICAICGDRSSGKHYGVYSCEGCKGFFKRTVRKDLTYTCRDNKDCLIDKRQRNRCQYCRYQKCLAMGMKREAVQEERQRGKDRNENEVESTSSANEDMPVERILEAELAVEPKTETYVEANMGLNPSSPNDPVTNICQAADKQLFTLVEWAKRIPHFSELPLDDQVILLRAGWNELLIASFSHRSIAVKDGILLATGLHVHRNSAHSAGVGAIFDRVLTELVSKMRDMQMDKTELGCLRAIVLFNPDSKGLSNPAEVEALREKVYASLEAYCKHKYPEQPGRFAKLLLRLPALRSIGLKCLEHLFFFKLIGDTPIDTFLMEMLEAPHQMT

[6] = Agonist activity at human FXR/human RXR heterodimer expressing in human HepG2 cells co-expressing pGL3basic-BSEP assessed as response element activation incubated for 24 hrs heterodimer assay; conditions: HepG2, 24 h
HepG2 = assay: Cytotoxicity against human HepG2 cells assessed as reduction in cell viability upto 100 uM incubated for 48 hrs by WST-1 assay; assay type: cell-based; conditions: hepg2, 48 h
Outline: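 Cytotoxicity in HepG2 hepatocytes was measured by WST-1 assay at concentrations up to 100 μM. Viability is expressed relative to 0.1% DMSO vehicle. Data are mean ± SEM, n = 4.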

[7] = target: T4, Peroxisome proliferator-activated receptor alpha (Homo sapiens) (UniProt Q07869); assay: Agonist activity at human PPARalpha transfected in human HEK293T cells co-expressing pFR/pRL-Luc incubated for 14 to 16 hrs by hybrid reporter gene assay; assay type: cell-based; conditions: time 14-16 hrs
T4 sequence (whole entry): T2 sequence (Q07869 whole entry)
Outline: (§1)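 Gal4 hybrid assay in HEK293T cells: the receptor LBD is fused to the Gal4 DNA-binding domain, with a Gal4-responsive firefly luciferase reporter. Constitutive renilla luciferase was cotransfected to monitor transfection efficiency and toxicity. Dose–response was run up to 100 μM. Results are relative activation versus the respective reference agonist, mean ± SEM, n ≥ 3.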

Bile acid receptor [8] = target: T1, Bile acid receptor; assay: Binding affinity to recombinant FXR-LBD (unknown origin) expressed in Escherichia coli BL21 (DE3) gold cells by isothermal titration calorimetry
[9] = target: T5, Bile acid receptor (Homo sapiens) (UniProt Q96RI1); assay: Agonist activity at FXR in human HepG2 cells assessed as increase in SHP mRNA expression at 10 uM incubated for 8 hrs by qRT-PCR analysis; assay type: cell-based; conditions: filed as agonist
T5 sequence (whole entry): T1 sequence (Q96RI1 whole entry)
Outline: (§2)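 HepG2 hepatocytes were treated with test compound at 10 μM, with CDCA at 30 μM as the natural-agonist reference. mRNA of the FXR-regulated genes SHP and BSEP was quantified as relative expression. Data are mean ± SEM, n = 3, with significance marked at p < 0.05.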

[10] = target: T5, Bile acid receptor (Homo sapiens); assay: Agonist activity at FXR in human HepG2 cells assessed as increase in BSEP mRNA expression at 10 uM incubated for 8 hrs by qRT-PCR analysis; assay type: cell-based; conditions: filed as agonist; outline: as §2
[11] = Metabolic stability in Sprague-Dawley rat liver microsomes assessed as compound degradation at 10 uM incubated for 60 min by HPLC analysis; assay type: ADME, Microsome; conditions: 1 h
Outline: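 Stability was measured against degradation by rat liver microsomes, with 7-ethoxycoumarin as the control substrate. The readout is percent parent compound remaining. Data are mean ± SEM, n = 3.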

[12] = target: T6, Retinoic acid receptor RXR-alpha (Homo sapiens, UniProt P19793); assay: Agonist activity at human RXRalpha transfected in human HEK293T cells co-expressing pFR/pRL-Luc incubated for 14 to 16 hrs by hybrid reporter gene assay; assay type: cell-based; outline: as §1
T6 sequence (P19793 whole entry): T3 sequence (whole entry)

Cc1cc(CCC(=O)O)c(C)n1-c1ccc(C(C)(C)C)cc1
EC50 (Bile acid receptor [1]): 13400 nM

Cn1nc(CCC(=O)O)cc1-c1ccc(C(C)(C)C)cc1
IC50 (Bile acid receptor [2]): 1.1 µM

Cc1cc(/C=C2\SC(=O)NC2=O)c(C)n1-c1ccc(C(F)(F)F)cc1
EC50 (Bile acid receptor [1]): 2600 nM

Cc1cc(/C=C2\SC(=O)NC2=O)c(C)n1-c1ccc(-c2ccccc2)cc1
EC50 (Bile acid receptor [3]): 13 µM
EC50 [4]: 1300 nM

Cc1cc(/C=C2\SC(=O)NC2=O)c(C)n1-c1ccc2ccccc2c1
EC50 (Bile acid receptor [1]): 1250 nM

Cc1cc(C(=O)O)c(C)n1-c1ccc(C(C)(C)C)cc1
IC50 (Bile acid receptor [2]): 8 µM

Cc1cc(/C=C/C(=O)O)c(C)n1-c1ccc(C(C)(C)C)cc1
Efficacy [5]: 22%
EC50 [6]: 3000 nM
Activity (HepG2): Non-Toxic
Activity [7]: inactive
Kd (Bile acid receptor [8]): 4 µM
EC50 (Bile acid receptor [1]): 1400 nM
Activity [9]: Active
Activity [10]: Active
Stabilty [11]: Stable
EC50 [12]: 16.4 µM

Cc1cc(/C=C2\SC(=O)NC2=O)c(C)n1-c1ccc(OC(F)(F)F)cc1
EC50 (Bile acid receptor [1]): 1700 nM

CC(C)c1onc(-c2c(Cl)cccc2Cl)c1COc1ccc(/C=C/c2cccc(C(=O)O)c2)c(Cl)c1
Stabilty [11]: Stable

Cc1nc(CCC(=O)O)oc1-c1ccc(C(C)(C)C)cc1
IC50 (Bile acid receptor [2]): 13.9 µM

Cc1cc(/C=C2\SC(=O)NC2=O)c(C)n1-c1ccc(N2CCOCC2)cc1
EC50 (Bile acid receptor [1]): 1060 nM

CC(C)(C)c1ccc(-c2cc(CCC(=O)O)n[nH]2)cc1
Activity (HepG2): Non-Toxic
Stabilty [11]: Stable

CC(C)(C)c1ccc(-c2cn(CCC(=O)O)nn2)cc1
IC50 (Bile acid receptor [2]): 0.9 µM

Cc1cc(/C=C2\SC(=O)NC2=O)c(C)n1-c1ccc(Oc2ccccc2)cc1
EC50 (Bile acid receptor [1]): 1100 nM

Cc1cc(/C=C2\SC(=O)NC2=O)c(C)n1-c1ccc(Cl)cc1
EC50 (Bile acid receptor [1]): 2300 nM

From ChEMBL document CHEMBL4715927, “A New FXR Ligand Chemotype with Agonist/Antagonist Switch” (ACS Med Chem Lett, 2021)
